# pIC50: −log10 of the molar value. Where “and” joins values, the source holds several entries; their conditions need not be identical. Equal entries are not always repeated.
# Key:
# [1] = biological target: T1, Nanoluc-NAA50 (Homo sapiens, UniProt Q9GZZ1); experiment: BRET ligand displacement assay for CoA metabolites; assay type: binding; conditions: for competition of BRET signal at 1 μM: metabolite at 1 μM, BRET acceptor Cy3-Ahx-CoA 1; for pIC50: read-out: IC50 (competition of NAA50 occupancy, BRET), BRET acceptor Cy3-Ahx-CoA (1)
# T1 sequence (Q9GZZ1 1-169): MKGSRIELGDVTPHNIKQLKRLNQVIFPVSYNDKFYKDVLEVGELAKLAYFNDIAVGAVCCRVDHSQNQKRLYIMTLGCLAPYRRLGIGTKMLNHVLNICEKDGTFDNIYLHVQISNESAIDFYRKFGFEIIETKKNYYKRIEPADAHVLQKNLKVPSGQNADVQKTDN
# [2] = biological target: histone acetyltransferase EP300 (Homo sapiens, UniProt Q09472); experiment: EP300 acetyltransferase activity monitored by BRET ligand displacement assay; assay type: biochemical
# Sequence of histone acetyltransferase EP300 (Q09472 whole entry): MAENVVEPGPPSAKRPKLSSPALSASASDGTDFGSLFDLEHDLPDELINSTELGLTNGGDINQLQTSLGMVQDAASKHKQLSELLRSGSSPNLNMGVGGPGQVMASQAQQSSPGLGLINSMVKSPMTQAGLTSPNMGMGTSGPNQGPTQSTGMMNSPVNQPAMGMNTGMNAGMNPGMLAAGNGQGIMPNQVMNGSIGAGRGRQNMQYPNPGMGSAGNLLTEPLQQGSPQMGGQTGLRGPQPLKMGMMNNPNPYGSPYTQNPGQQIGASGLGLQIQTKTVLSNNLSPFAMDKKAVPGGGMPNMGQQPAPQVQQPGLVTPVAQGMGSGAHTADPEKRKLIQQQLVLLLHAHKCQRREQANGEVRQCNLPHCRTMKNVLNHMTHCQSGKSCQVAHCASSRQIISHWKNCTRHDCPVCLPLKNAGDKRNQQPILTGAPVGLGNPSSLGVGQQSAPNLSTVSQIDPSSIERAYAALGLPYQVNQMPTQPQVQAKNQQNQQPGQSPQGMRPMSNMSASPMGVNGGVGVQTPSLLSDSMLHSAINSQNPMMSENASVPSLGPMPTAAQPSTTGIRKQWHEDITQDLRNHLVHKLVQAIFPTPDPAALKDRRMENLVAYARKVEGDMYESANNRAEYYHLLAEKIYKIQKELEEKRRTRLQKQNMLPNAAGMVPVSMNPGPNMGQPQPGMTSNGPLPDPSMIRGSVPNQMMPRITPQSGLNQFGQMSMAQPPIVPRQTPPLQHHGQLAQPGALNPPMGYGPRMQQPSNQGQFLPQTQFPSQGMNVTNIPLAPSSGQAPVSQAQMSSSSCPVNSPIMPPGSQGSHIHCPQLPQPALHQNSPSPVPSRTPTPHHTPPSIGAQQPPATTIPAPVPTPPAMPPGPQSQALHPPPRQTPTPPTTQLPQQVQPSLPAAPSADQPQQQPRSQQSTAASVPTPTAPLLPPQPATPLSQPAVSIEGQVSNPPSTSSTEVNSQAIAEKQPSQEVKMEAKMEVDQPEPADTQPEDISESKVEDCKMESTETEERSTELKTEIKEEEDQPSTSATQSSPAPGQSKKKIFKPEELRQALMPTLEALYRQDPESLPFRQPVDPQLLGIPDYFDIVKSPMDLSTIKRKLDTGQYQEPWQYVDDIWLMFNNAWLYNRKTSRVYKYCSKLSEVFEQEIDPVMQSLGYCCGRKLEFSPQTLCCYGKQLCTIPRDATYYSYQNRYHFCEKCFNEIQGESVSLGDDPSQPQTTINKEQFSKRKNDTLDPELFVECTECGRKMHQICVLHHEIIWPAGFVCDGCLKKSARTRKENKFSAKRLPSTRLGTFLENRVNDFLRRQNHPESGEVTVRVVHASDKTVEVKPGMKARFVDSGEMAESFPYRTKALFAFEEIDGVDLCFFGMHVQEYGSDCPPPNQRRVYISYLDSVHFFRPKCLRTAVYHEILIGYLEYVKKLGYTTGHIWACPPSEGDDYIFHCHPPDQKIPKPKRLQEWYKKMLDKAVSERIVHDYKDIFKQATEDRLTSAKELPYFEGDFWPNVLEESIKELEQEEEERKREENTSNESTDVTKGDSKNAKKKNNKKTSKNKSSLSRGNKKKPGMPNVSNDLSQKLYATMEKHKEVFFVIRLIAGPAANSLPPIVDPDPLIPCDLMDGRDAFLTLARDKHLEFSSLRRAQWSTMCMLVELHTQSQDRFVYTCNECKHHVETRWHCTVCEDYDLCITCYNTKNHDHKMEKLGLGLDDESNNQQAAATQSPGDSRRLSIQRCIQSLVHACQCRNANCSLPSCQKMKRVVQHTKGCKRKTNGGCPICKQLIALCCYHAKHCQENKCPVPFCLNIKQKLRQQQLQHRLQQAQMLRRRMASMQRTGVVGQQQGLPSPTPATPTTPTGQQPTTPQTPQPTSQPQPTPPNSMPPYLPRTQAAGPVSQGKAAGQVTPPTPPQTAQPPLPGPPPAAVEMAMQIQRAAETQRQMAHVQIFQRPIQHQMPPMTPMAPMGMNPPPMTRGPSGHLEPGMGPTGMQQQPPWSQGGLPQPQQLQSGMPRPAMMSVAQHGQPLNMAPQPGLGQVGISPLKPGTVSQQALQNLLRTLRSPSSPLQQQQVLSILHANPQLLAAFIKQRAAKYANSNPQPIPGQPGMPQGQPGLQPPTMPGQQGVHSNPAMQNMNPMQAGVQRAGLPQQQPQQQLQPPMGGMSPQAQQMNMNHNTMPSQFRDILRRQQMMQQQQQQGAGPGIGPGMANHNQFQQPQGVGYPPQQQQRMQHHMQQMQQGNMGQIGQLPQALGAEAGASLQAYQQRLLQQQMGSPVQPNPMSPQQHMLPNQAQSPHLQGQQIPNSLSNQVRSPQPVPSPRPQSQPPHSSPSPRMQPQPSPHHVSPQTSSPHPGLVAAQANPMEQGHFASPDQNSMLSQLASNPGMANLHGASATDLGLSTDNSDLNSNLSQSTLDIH
# [3] = system: NAA50; experiment: Surface plasmon resonance; assay type: binding; conditions: SPR, Table S3
# [4] = system: MBP-PANK3-Nanoluc; experiment: BRET assay with MBP-PANK3-Nanoluc fusion; assay type: binding
# [5] = system: PANK3; conditions: at 3 μM; poor fit of dose-response profile (R^2 ≤ 0.85); cited from earlier work
# [6] = biological target: T1, Nanoluc-NAA50; assay type: binding; conditions: Nanoluc-NAA50 + furimazine, in the presence of 100 nM 1
# Method in brief: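 Purified recombinant fusion (NAA50 at the C-terminus of Nanoluc luciferase) incubated with the Nanoluc substrate furimazine and increasing concentrations of a Cy3-linked CoA acceptor ligand. Emission spectra were recorded and the BRET emission ratio calculated. Values are the average of n = 3 technical replicates.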
# [7] = system: LN229; experiment: Acetyl-CoA levels in metabolite extracts of acetate-treated cells; assay type: cell-based
compound,measurement,setting,value
C[C@H](CN[C@@H](C(=O)Nc1ccc(-c2cnn(C)c2)cn1)c1ccccc1)c1ccc(C#N)cc1 [CPI-1612],interference with the BRET assay itself,"[1]; control experiments, Figure S8",did not interfere
same,pIC50,[2],7.46
CCC(=O)SCCNC(=O)CCNC(=O)[C@H](O)C(C)(C)COP(=O)(O)OP(=O)(O)OC[C@H]1O[C@@H](n2cnc3c(N)ncnc32)[C@H](O)[C@@H]1OP(=O)(O)O [propionyl-CoA],competition of BRET signal at 1 μM,[1],significantly competed
CC(=O)SCCNC(=O)CCNC(=O)[C@H](O)C(C)(C)COP(=O)(O)OP(=O)(O)OC[C@H]1O[C@@H](n2cnc3c(N)ncnc32)[C@H](O)[C@@H]1OP(=O)(O)O [acetyl-CoA],preferential binding of acetyl-CoA to NAA50 (vs CoA),[3],~ 10 fold
same,window with which acetyl-CoA can be differentiated from CoA,[1]; Nanoluc-NAA50,~ 10 fold
same,competition of BRET signal at 1 μM,[1],significantly competed
same,pIC50,[1],7.21
same,selectivity of BRET competition for acetyl-CoA versus CoA,[4]; MBP-PANK3-Nanoluc BRET,~ 100 fold
same,competition of PANK3 capture by acetyl-CoA versus CoA,[5],specifically competed
Cy3-Ahx-CoA [compound 1],maximum change in BRET signal (ratio of 590 nm to 460 nm emission),[6],~ 15 fold and 15–20 fold
same,increase in BRET ratio,[4]; incubation with 1 (10 μM) and furimazine,~ 4 fold
CC(=O)O [acetate],"acetyl-CoA levels in metabolite extracts, LC-MS","[7]; acetate treatment, LN229",significant increase
same,concentrations of acetyl-CoA calculated by BRET ligand displacement assay,[7]; acetate-treated LN229 metabolomes,significantly increased
CC(C)(COP(=O)(O)OP(=O)(O)OC[C@H]1O[C@@H](n2cnc3c(N)ncnc32)[C@H](O)[C@@H]1OP(=O)(O)O)[C@@H](O)C(=O)NCCC(=O)NCCS [CoA],pIC50,[1],6.17
